Source: ChEMBL document CHEMBL1649124, “Genetic variability among ampC genes from acinetobacter genomic species 3” (Antimicrob Agents Chemother, 2009)
≈ marks a conversion by molar mass, not a printed value.

Key:
[1] = system: CC(=O)OCC1=C(C(=O)O)N2C(=O)[C@@H](NC(=O)Cc3cccs3)[C@H]2SC1; assay: (§1) Activity of Acinetobacter genomosp. 3 isolate 65 ADC-14; conditions: Acinetobacter pittii
Summary of the method: (§2)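 AmpC genes from AG3 clinical isolates were cloned into pGEX-6P-1 and expressed as GST fusions. The mature enzyme was purified free of GST, giving a 43 kDa SDS-PAGE band of 95% purity. Kinetics were read spectrophotometrically at 25°C in PBS with 20 mg/liter BSA, three repeats. For poor substrates, Km was taken as Ki in competitive assays with Centa as reporter substrate. Vmax came from the Michaelis-Menten equation at six times Km antibiotic.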

[2] = system: CC(C)(O/N=C(\C(=O)N[C@@H]1C(=O)N2C(C(=O)[O-])=C(C[n+]3ccccc3)CS[C@H]12)c1csc(N)n1)C(=O)O; assay: as §1; conditions: Acinetobacter pittii; summary of the method: as §2
[3] = system: CO/N=C(\C(=O)N[C@@H]1C(=O)N2C(C(=O)O)=C(COC(C)=O)CS[C@H]12)c1csc(N)n1; assay: as §1; conditions: Acinetobacter pittii; summary of the method: as §2
[4] = system: CO/N=C(\C(=O)N[C@@H]1C(=O)N2C(C(=O)O)=C(COC(N)=O)CS[C@H]12)c1ccco1; assay: as §1; conditions: Acinetobacter pittii; summary of the method: as §2
[5] = system: CO[C@@]1(NC(=O)Cc2cccs2)C(=O)N2C(C(=O)O)=C(COC(N)=O)CS[C@@H]21; assay: as §1; conditions: Acinetobacter pittii; summary of the method: as §2
[6] = system: C[C@H]1[C@H](NC(=O)/C(=N\OC(C)(C)C(=O)O)c2csc(N)n2)C(=O)N1S(=O)(=O)O; assay: as §1; conditions: Acinetobacter pittii; summary of the method: as §2
[7] = system: CC(=O)OCC1=C(C(=O)O)N2C(=O)[C@@H](NC(=O)Cc3cccs3)[C@H]2SC1; assay: (§3) Ratio of Kcat to Km for Acinetobacter genomosp. 3 isolate 65 ADC-14; conditions: Acinetobacter pittii; summary of the method: as §2
[8] = system: CC(C)(O/N=C(\C(=O)N[C@@H]1C(=O)N2C(C(=O)[O-])=C(C[n+]3ccccc3)CS[C@H]12)c1csc(N)n1)C(=O)O; assay: as §3; conditions: Acinetobacter pittii; summary of the method: as §2
[9] = system: CO/N=C(\C(=O)N[C@@H]1C(=O)N2C(C(=O)O)=C(COC(C)=O)CS[C@H]12)c1csc(N)n1; assay: as §3; conditions: Acinetobacter pittii; summary of the method: as §2
[10] = system: CO/N=C(\C(=O)N[C@@H]1C(=O)N2C(C(=O)O)=C(COC(N)=O)CS[C@H]12)c1ccco1; assay: as §3; conditions: Acinetobacter pittii; summary of the method: as §2
[11] = system: CO[C@@]1(NC(=O)Cc2cccs2)C(=O)N2C(C(=O)O)=C(COC(N)=O)CS[C@@H]21; assay: as §3; conditions: Acinetobacter pittii; summary of the method: as §2
[12] = system: CC(=O)OCC1=C(C(=O)O)N2C(=O)[C@@H](NC(=O)Cc3cccs3)[C@H]2SC1; assay: (§4) Activity of Acinetobacter genomosp. 3 isolate 103 ADC-16; conditions: Acinetobacter pittii; summary of the method: as §2
[13] = system: CC(C)(O/N=C(\C(=O)N[C@@H]1C(=O)N2C(C(=O)[O-])=C(C[n+]3ccccc3)CS[C@H]12)c1csc(N)n1)C(=O)O; assay: as §4; conditions: Acinetobacter pittii; summary of the method: as §2
[14] = system: CO/N=C(\C(=O)N[C@@H]1C(=O)N2C(C(=O)O)=C(COC(C)=O)CS[C@H]12)c1csc(N)n1; assay: as §4; conditions: Acinetobacter pittii; summary of the method: as §2
[15] = system: CO/N=C(\C(=O)N[C@@H]1C(=O)N2C(C(=O)O)=C(COC(N)=O)CS[C@H]12)c1ccco1; assay: as §4; conditions: Acinetobacter pittii; summary of the method: as §2
[16] = system: CO[C@@]1(NC(=O)Cc2cccs2)C(=O)N2C(C(=O)O)=C(COC(N)=O)CS[C@@H]21; assay: as §4; conditions: Acinetobacter pittii; summary of the method: as §2
[17] = system: C[C@H]1[C@H](NC(=O)/C(=N\OC(C)(C)C(=O)O)c2csc(N)n2)C(=O)N1S(=O)(=O)O; assay: as §4; conditions: Acinetobacter pittii; summary of the method: as §2
[18] = system: CC(=O)OCC1=C(C(=O)O)N2C(=O)[C@@H](NC(=O)Cc3cccs3)[C@H]2SC1; assay: (§5) Ratio of Kcat to Km for Acinetobacter genomosp. 3 isolate 103 ADC-16; conditions: Acinetobacter pittii; summary of the method: as §2
[19] = system: CC(C)(O/N=C(\C(=O)N[C@@H]1C(=O)N2C(C(=O)[O-])=C(C[n+]3ccccc3)CS[C@H]12)c1csc(N)n1)C(=O)O; assay: as §5; conditions: Acinetobacter pittii; summary of the method: as §2
[20] = system: CO/N=C(\C(=O)N[C@@H]1C(=O)N2C(C(=O)O)=C(COC(C)=O)CS[C@H]12)c1csc(N)n1; assay: as §5; conditions: Acinetobacter pittii; summary of the method: as §2
[21] = system: CO/N=C(\C(=O)N[C@@H]1C(=O)N2C(C(=O)O)=C(COC(N)=O)CS[C@H]12)c1ccco1; assay: as §5; conditions: Acinetobacter pittii; summary of the method: as §2
[22] = system: CO[C@@]1(NC(=O)Cc2cccs2)C(=O)N2C(C(=O)O)=C(COC(N)=O)CS[C@@H]21; assay: as §5; conditions: Acinetobacter pittii; summary of the method: as §2
Acinetobacter pittii [23] = assay: Antibacterial activity against Acinetobacter genomosp. 3 isolate 14 by Etest method; assay type: functional
Summary of the method: (§6)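 MICs for AG3 clinical isolates were read by Etest following the manufacturer's instructions. Isolates were stored at –80°C in 10% Brucella glycerol broth before testing.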

Acinetobacter pittii [24] = assay: Antibacterial activity against Acinetobacter genomosp. 3 isolate 20 by Etest method; assay type: functional; summary of the method: as §6
Acinetobacter pittii [25] = assay: Antibacterial activity against Acinetobacter genomosp. 3 isolate 21 by Etest method; assay type: functional; summary of the method: as §6
Acinetobacter pittii [26] = assay: Antibacterial activity against Acinetobacter genomosp. 3 isolate 52 by Etest method; assay type: functional; summary of the method: as §6
Acinetobacter pittii [27] = assay: Antibacterial activity against Acinetobacter genomosp. 3 isolate 56 by Etest method; assay type: functional; summary of the method: as §6
Acinetobacter pittii [28] = assay: Antibacterial activity against Acinetobacter genomosp. 3 isolate 60 by Etest method; assay type: functional; summary of the method: as §6
Acinetobacter pittii [29] = assay: Antibacterial activity against Acinetobacter genomosp. 3 isolate 65 by Etest method; assay type: functional; summary of the method: as §6
Acinetobacter pittii [30] = assay: Antibacterial activity against Acinetobacter genomosp. 3 isolate 67 by Etest method; assay type: functional; summary of the method: as §6
Escherichia coli [31] = assay: Antibacterial activity against Escherichia coli DH5alpha by Etest method; assay type: functional
Summary of the method: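 E. coli DH5α host strain, grown at 37°C in LB medium. MICs of β-lactams determined by Etest following the manufacturer's instructions.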

Acinetobacter pittii [32] = assay: Antibacterial activity against Acinetobacter genomosp. 3 isolate 69 by Etest method; assay type: functional; summary of the method: as §6
Acinetobacter pittii [33] = assay: Antibacterial activity against Acinetobacter genomosp. 3 isolate 90 by Etest method; assay type: functional; summary of the method: as §6
Acinetobacter pittii [34] = assay: Antibacterial activity against Acinetobacter genomosp. 3 isolate 103 by Etest method; assay type: functional; summary of the method: as §6
Acinetobacter pittii [35] = assay: Antibacterial activity against Acinetobacter genomosp. 3 isolate 109 by Etest method; assay type: functional; summary of the method: as §6
Acinetobacter pittii [36] = assay: Antibacterial activity against Acinetobacter genomosp. 3 isolate 128 by Etest method; assay type: functional; summary of the method: as §6
Acinetobacter pittii [37] = assay: Antibacterial activity against Acinetobacter genomosp. 3 isolate 195 by Etest method; assay type: functional; summary of the method: as §6
Acinetobacter pittii [38] = assay: Antibacterial activity against Acinetobacter genomosp. 3 isolate 243 by Etest method; assay type: functional; summary of the method: as §6
Escherichia coli [39] = assay: Antibacterial activity against Escherichia coli DH5alpha carrying ampC gene of Acinetobacter genomosp. 3 isolate 14 by Etest method; assay type: functional
Summary of the method: (§7)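 E. coli DH5α expressing the AG3 isolate ampC gene, PCR-amplified (high-fidelity system, 28 cycles) and cloned into BamHI/HindIII sites of pBGS18 (kanamycin marker) under the CTX-M-14 β-lactamase promoter. Grown at 37°C in LB, with kanamycin 50 µg/ml when needed. β-Lactam MICs determined by Etest per the manufacturer's instructions.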

Escherichia coli [40] = assay: Antibacterial activity against Escherichia coli DH5alpha carrying ampC gene of Acinetobacter genomosp. 3 isolate 20 by Etest method; assay type: functional; summary of the method: as §7
Escherichia coli [41] = assay: Antibacterial activity against Escherichia coli DH5alpha carrying ampC gene of Acinetobacter genomosp. 3 isolate 56 by Etest method; assay type: functional; summary of the method: as §7
Escherichia coli [42] = assay: Antibacterial activity against Escherichia coli DH5alpha carrying ampC gene of Acinetobacter genomosp. 3 isolate 65 by Etest method; assay type: functional; summary of the method: as §7
Escherichia coli [43] = assay: Antibacterial activity against Escherichia coli DH5alpha carrying ampC gene of Acinetobacter genomosp. 3 isolate 69 by Etest method; assay type: functional; summary of the method: as §7
Escherichia coli [44] = assay: Antibacterial activity against Escherichia coli DH5alpha carrying ampC gene of Acinetobacter genomosp. 3 isolate 103 by Etest method; assay type: functional; summary of the method: as §7
Escherichia coli [45] = assay: Antibacterial activity against Escherichia coli DH5alpha carrying ampC gene of Acinetobacter genomosp. 3 isolate 109 by Etest method; assay type: functional; summary of the method: as §7
Escherichia coli [46] = assay: Antibacterial activity against Escherichia coli DH5alpha carrying ampC gene of Acinetobacter genomosp. 3 isolate 195 by Etest method; assay type: functional; summary of the method: as §7

Compound: ADC-14 protein (Acinetobacter genomosp. 3) (from UniProt Q0VTR6)
- Km [1]: 6.73 µM
- kcat [1]: 56.5 s⁻¹
- Km [2]: 26.1 µM
- kcat [2]: 0.01 s⁻¹
- Km [3]: 0.08 µM
- kcat [3]: 0.004 s⁻¹
- Km [4]: 0.02 µM
- kcat [4]: 0.01 s⁻¹
- Km [5]: 0.02 µM
- kcat [5]: 0.02 s⁻¹
- Km [6]: 6.01 µM
- kcat/Km [7]: 8400 mM⁻¹ s⁻¹
- kcat/Km [8]: 0.38 mM⁻¹ s⁻¹
- kcat/Km [9]: 48.2 mM⁻¹ s⁻¹
- kcat/Km [10]: 529 mM⁻¹ s⁻¹
- kcat/Km [11]: 941 mM⁻¹ s⁻¹

Compound: ADC-16 protein (Acinetobacter genomosp. 3) (from UniProt Q0VTR8)
- Km [12]: 139 µM
- kcat [12]: 1380 s⁻¹
- Km [13]: 110 µM
- kcat [13]: 0.02 s⁻¹
- Km [14]: 0.32 µM
- kcat [14]: 0.07 s⁻¹
- Km [15]: 0.27 µM
- kcat [15]: 0.62 s⁻¹
- Km [16]: 0.18 µM
- kcat [16]: 0.33 s⁻¹
- Km [17]: 3.85 µM
- kcat/Km [18]: 9920 mM⁻¹ s⁻¹
- kcat/Km [19]: 212 mM⁻¹ s⁻¹
- kcat/Km [20]: 212 mM⁻¹ s⁻¹
- kcat/Km [21]: 2340 mM⁻¹ s⁻¹
- kcat/Km [22]: 1880 mM⁻¹ s⁻¹

Compound: CO[C@@]1(NC(=O)Cc2cccs2)C(=O)N2C(C(=O)O)=C(COC(N)=O)CS[C@@H]21 [CEFOXITIN]
- MIC (Acinetobacter pittii [23]): > 256 µg/mL
- MIC (Acinetobacter pittii [24]): > 256 µg/mL
- MIC (Acinetobacter pittii [25]): > 256 µg/mL
- MIC (Acinetobacter pittii [26]): > 256 µg/mL
- MIC (Acinetobacter pittii [27]): 64 µg/mL (≈ 150 µM)
- MIC (Acinetobacter pittii [28]): > 256 µg/mL
- MIC (Acinetobacter pittii [29]): 128 µg/mL (≈ 299 µM)
- MIC (Acinetobacter pittii [30]): > 256 µg/mL
- MIC (Escherichia coli [31]): 2 µg/mL (≈ 4.68 µM)
- MIC (Acinetobacter pittii [32]): > 256 µg/mL
- MIC (Acinetobacter pittii [33]): 128 µg/mL (≈ 299 µM)
- MIC (Acinetobacter pittii [34]): 192 µg/mL (≈ 449 µM)
- MIC (Acinetobacter pittii [35]): > 256 µg/mL
- MIC (Acinetobacter pittii [36]): 128 µg/mL (≈ 299 µM)
- MIC (Acinetobacter pittii [37]): > 256 µg/mL
- MIC (Acinetobacter pittii [38]): 48 µg/mL (≈ 112 µM)
- MIC (Escherichia coli [39]): 32 µg/mL (≈ 74.9 µM)
- MIC (Escherichia coli [40]): 32 µg/mL (≈ 74.9 µM)
- MIC (Escherichia coli [41]): 16 µg/mL (≈ 37.4 µM)
- MIC (Escherichia coli [42]): 3 µg/mL (≈ 7.02 µM)
- MIC (Escherichia coli [43]): 16 µg/mL (≈ 37.4 µM)
- MIC (Escherichia coli [44]): 32 µg/mL (≈ 74.9 µM)
- MIC (Escherichia coli [45]): 24 µg/mL (≈ 56.1 µM)
- MIC (Escherichia coli [46]): 24 µg/mL (≈ 56.1 µM)
